Experimental data from paper PMC9435035 (ACS Omega, 2022).
One block for each substance: values may come before it.

Experiments:
[1] = tested on: streptozotocin-induced diabetic Wistar rats; assay: serum profile; assay type: in vivo, Wistar albino rats; settings: STZ-diabetic rats; for (ALP) IU / (SGOT) IU / (SGPT) IU: serum
How it was run: (§1)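 STZ-diabetic Wistar rats (n = 8 per group) received test compound at 10 or 20 mg/kg p.o., or glibenclamide 500 μg/kg p.o., once daily for 28 days; controls received vehicle. On day 28, rats were anesthetised with pentobarbital sodium (35 mg/kg) and blood was drawn by cardiac puncture. Serum ALP, SGPT, SGOT, LDL, HDL, TG, total cholesterol, creatinine and insulin were measured. Means ± SEM, one-way ANOVA with Dunnett's test.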

[2] = target: α-glucosidase (Saccharomyces cerevisiae, UniProt P53341); assay: α-glucosidase inhibitory activity; assay type: biochemical; settings: read-out: glucosidase inhibition IC50 ± SEM; mean ± SEM
[3] = tested on: streptozotocin-induced diabetic Wistar rats; assay: antidiabetic activity: blood glucose in STZ-induced diabetes; assay type: in vivo, Wistar albino rats
How it was run: (§2)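 Male Wistar albino rats (170–200 g, 8–10 weeks), fasted overnight, given STZ 50 mg/kg i.p. in 0.1 M citrate buffer, then 10% glucose for 3 days. Tail-vein glucose by glucometer at 72 h; >250 mg/dL counted as diabetic. Body weight and blood glucose on days 1, 7, 14, 21 and 28. Means ± SEM, one-way ANOVA with Dunnett's test.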

[4] = tested on: streptozotocin-induced diabetic Wistar rats; assay: lipid profile in streptozotocin-induced diabetes; assay type: in vivo, Wistar albino rats; settings: STZ-diabetic rats
How it was run: as §1

[5] = body weight of STZ-induced diabetic rats; assay type: in vivo, Wistar albino rats; settings: for body weight, day 1: day 1, in g (unit assumed); for body weight, day 7: day 7, in g (unit assumed); for body weight, day 14: day 14, in g (unit assumed); for body weight, day 21: day 21, in g (unit assumed); for body weight, day 28: day 28, in g (unit assumed)
How it was run: as §2

[6] = tested on: Balb/C mice; assay: acute toxicity study in mice; assay type: in vivo
How it was run: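 Two-phase modified Lorke protocol in Balb/C mice (20–25 g), four per group. Phase 1: control given Tween-80 (2%); other groups received oral test compound at 100, 500 or 1000 mg/kg. Phase 2: oral doses of 1250, 1500 and 2000 mg/kg. Animals observed for the first 24 h, then daily for 2 weeks for diarrhea, convulsions, lethargy, sleeping, salivation and tremors, with mortality monitored.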

[7] = tested on: overnight fasted normal rats; assay: oral glucose tolerance test; assay type: in vivo, Wistar albino rats; settings: OGTT, glucose 3 g/kg oral

α-glucosidase, sequence (P53341 whole entry): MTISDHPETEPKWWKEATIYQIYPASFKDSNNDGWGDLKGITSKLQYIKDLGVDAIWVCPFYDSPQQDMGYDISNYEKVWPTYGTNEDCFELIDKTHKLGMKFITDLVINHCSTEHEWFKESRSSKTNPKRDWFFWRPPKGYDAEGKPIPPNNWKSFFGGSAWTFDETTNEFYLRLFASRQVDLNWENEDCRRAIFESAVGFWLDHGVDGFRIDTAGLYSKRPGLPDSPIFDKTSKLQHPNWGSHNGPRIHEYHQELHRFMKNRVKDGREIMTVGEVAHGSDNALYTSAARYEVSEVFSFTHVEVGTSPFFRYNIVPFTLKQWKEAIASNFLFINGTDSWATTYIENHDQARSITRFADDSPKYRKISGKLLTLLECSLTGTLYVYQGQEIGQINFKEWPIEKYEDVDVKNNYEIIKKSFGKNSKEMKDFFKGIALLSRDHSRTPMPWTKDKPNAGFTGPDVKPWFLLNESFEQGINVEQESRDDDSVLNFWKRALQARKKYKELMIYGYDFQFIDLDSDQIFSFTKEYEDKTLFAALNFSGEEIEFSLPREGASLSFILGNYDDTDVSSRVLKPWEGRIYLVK

Substance: N,N-Dimethyl-4-(4-(p-tolyl)-2,3-dihydrobenzo[b][1,5]thiazepin-2-yl)aniline [14B]
insulin level ([1]; 10 mg/kg for 28 days): 0.690 ± 0.27 ng/mL
serum creatinine ([1]; 10 mg/kg for 28 days): 0.75 ± 0.36 mg/dL
(ALP) IU ([1]; 10 mg/kg for 28 days): 210.98 ± 4.39 IU
(SGOT) IU ([1]; 10 mg/kg for 28 days): 25.56 ± 2.18 IU
(SGPT) IU ([1]; 10 mg/kg for 28 days): 25.08 ± 2.78 IU
insulin level ([1]; 20 mg/kg for 28 days): 0.697 ± 0.34 ng/mL
serum creatinine ([1]; 20 mg/kg for 28 days): 0.72 ± 0.30 mg/dL
(ALP) IU ([1]; 20 mg/kg for 28 days): 203.51 ± 4.34 IU
(SGOT) IU ([1]; 20 mg/kg for 28 days): 22.20 ± 2.21 IU
(SGPT) IU ([1]; 20 mg/kg for 28 days): 22.82 ± 2.91 IU
IC50 [2]: 3.34 ± 0.27 µM
blood glucose level, day 1 ([3]; 10 mg/kg p.o. once daily): 369.82 ± 4.12 mg/dL
blood glucose level, day 7 ([3]; 10 mg/kg p.o. once daily): 294.04 ± 4.67 mg/dL
blood glucose level, day 14 ([3]; 10 mg/kg p.o. once daily): 196.39 ± 4.12 mg/dL
blood glucose level, day 21 ([3]; 10 mg/kg p.o. once daily): 151.11 ± 4.39 mg/dL
blood glucose level, day 28 ([3]; 10 mg/kg p.o. once daily, day 28, 10 mg/kg): 134.20 ± 4.21 mg/dL
blood glucose level, day 1 ([3]; 20 mg/kg p.o. once daily): 370.33 ± 3.98 mg/dL
blood glucose level, day 7 ([3]; 20 mg/kg p.o. once daily): 231.69 ± 5.20 mg/dL
blood glucose level, day 14 ([3]; 20 mg/kg p.o. once daily): 158.26 ± 4.67 mg/dL
blood glucose level, day 21 ([3]; 20 mg/kg p.o. once daily): 127.21 ± 4.81 mg/dL
blood glucose level, day 28 ([3]; 20 mg/kg p.o. once daily, day 28, 20 mg/kg): 109.71 ± 4.23 mg/dL
HDL ([4]; 10 mg/kg for 28 days): 45.25 ± 2.15 mg/dL
LDL ([4]; 10 mg/kg for 28 days): 129.08 ± 4.06 mg/dL
TG ([4]; 10 mg/kg for 28 days): 144.11 ± 4.39 mg/dL
total CH ([4]; 10 mg/kg for 28 days, 10 mg/kg): 149.08 ± 4.12 mg/dL
HDL ([4]; 20 mg/kg for 28 days): 55.21 ± 2.66 mg/dL
LDL ([4]; 20 mg/kg for 28 days): 110.41 ± 3.90 mg/dL
TG ([4]; 20 mg/kg for 28 days): 115.24 ± 4.13 mg/dL
total CH ([4]; 20 mg/kg for 28 days, 20 mg/kg): 135.11 ± 4.02 mg/dL
body weight, day 1 ([5]; 10 mg/kg): 188.5 ± 4.07
body weight, day 7 ([5]; 10 mg/kg): 186.8 ± 4.39
body weight, day 14 ([5]; 10 mg/kg): 187.1 ± 4.33
body weight, day 21 ([5]; 10 mg/kg): 181.6 ± 4.21
body weight, day 28 ([5]; 10 mg/kg): 179.3 ± 4.41
body weight, day 1 ([5]; 20 mg/kg): 189.1 ± 4.19
body weight, day 7 ([5]; 20 mg/kg): 188.5 ± 4.21
body weight, day 14 ([5]; 20 mg/kg): 189.2 ± 4.66
body weight, day 21 ([5]; 20 mg/kg): 183.4 ± 4.18
body weight, day 28 ([5]; 20 mg/kg): 182.5 ± 4.58
mortality ([6]; maximum oral dose of 2000 mg/kg (b.w.)): no mortality
toxic effects (diarrhea, convulsions, lethargy, sleeping, salivation, tremor) ([6]; oral up to 2000 mg/kg, observed daily for 2 weeks): no toxic effects
blood glucose level, 0 min ([7]; dose 10 mg/kg): 104.21 ± 4.67 mg/dL
blood glucose level, 30 min ([7]; dose 10 mg/kg): 124.02 ± 4.01 mg/dL
blood glucose level, 60 min ([7]; dose 10 mg/kg): 119.33 ± 4.63 mg/dL
blood glucose level, 90 min ([7]; dose 10 mg/kg): 114.98 ± 4.03 mg/dL
blood glucose level, 120 min ([7]; dose 10 mg/kg): 116.49 ± 4.71 mg/dL
blood glucose level, 0 min ([7]; dose 20 mg/kg): 103.87 ± 4.18 mg/dL
blood glucose level, 30 min ([7]; dose 20 mg/kg): 119.61 ± 4.55 mg/dL
blood glucose level, 60 min ([7]; dose 20 mg/kg): 116.20 ± 4.78 mg/dL
blood glucose level, 90 min ([7]; dose 20 mg/kg): 112.69 ± 4.11 mg/dL
blood glucose level, 120 min ([7]; dose 20 mg/kg): 111.61 ± 4.97 mg/dL

Substance: 2-(4-Butoxy-3-methoxyphenyl)-4-(p-tolyl)-2,3-dihydrobenzo[b][1,5]thiazepine [9B]
IC50 [2]: 8.56 ± 0.59 µM

IC50 [2]: 9.44 ± 0.83 µM
Substance: 2-(4-Ethoxyphenyl)-4-(p-tolyl)-2,3-dihydrobenzo[b][1,5]thiazepine [8B]
